Screens from PubChem BioAssay.
MT1-MMP act inh: MT1-MMP (human) activation inhibition | P50281 | HT1080 RFP-PRO-GFP cells, GFP/RFP ratio fluorescence, overnight; percent of plate control window, DMSO zero | GFP/RFP ratio change, % at 20 µM | hit rate 0.061% among 360,000;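 active = GFP/RFP ratio change of at least 30% with cell ATP level not reduced by more than half and red fluorescence within 50% of control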
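Test system: HT1080 cells expressing an RFP-PRO-GFP fluorescent reporter construct / Compound dosing: single-point 20 µM compound, 1% DMSO / Schedule: cells overnight before dosing, compound overnight, 37 °C, 5% CO2 / Evaluation: GFP/RFP fluorescence ratio / Control set: DMSO and RFP-L50D-GFP cell wells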
DAGLB inh: diacylglycerol lipase beta (human) inhibition; Q8NCG7; HEK293T DAGLB membrane lysate, EnzChek fluorogenic substrate; inhibition, % at 5.17 µM; hit rate 0.059% among 340,000; in the data active = inhibition above about 34%;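 note: 0% = enzyme with vehicle and 100% = wells lacking enzyme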
FGF22 binding: FGF22 (human) thermal shift binding | activity (Tm shift, normalised), % at 9.99 µM | Q9HCT0 | hit rate 1.5% among 340,000 | recombinant FGF22 thermal shift, SYPRO orange fluorescence; percent of sucrose octasulfate shift, DMSO zero;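 active = mean Tm shift, scaled 0 neutral to 100 positive control, at about 1.3% or above, every replicate too, limit read from the data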
VLA-4 inh: inhibition in a human VLA-4 binding assay; VLA-4 expressing cells, ligand binding flow cytometry; hit rate 0.2% among 330,000; P13612; inhibition, % (about 7 µM as worked out from the volumes in the protocol); AID 2557; in the data active = inhibition above about 50%
Granule exo inh: blocks lytic granule exocytosis. TALL-104 LAMP-1 surface exposure, flow cytometry; cells stimulated with thapsigargin and PMA. inhibition, % at 10 µM. AID 651702. hit rate 0.66% among 360,000;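 active = inhibition above about 55%, limit read from the data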
ABCB6 inh 2: blocks the human ABCB6 transporter; hit rate 0.19% among 360,000; fluorescence ratio to DMSO, % at 10 µM; K562-ABCB6 porphyrin accumulation, flow cytometry, 1 h; stronger effect = lower value; Q9NP58; AID 602162;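 active = fluorescence ratio to DMSO below 75%, the collection mean minus 3 SD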;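 note: signal is porphyrin accumulated inside mitochondria; 100% equals median channel fluorescence of DMSO control wells; lower ratio means ABCB6 inhibition with less porphyrin fluorescence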
Target sequence (Q9NP58 whole entry, looked up): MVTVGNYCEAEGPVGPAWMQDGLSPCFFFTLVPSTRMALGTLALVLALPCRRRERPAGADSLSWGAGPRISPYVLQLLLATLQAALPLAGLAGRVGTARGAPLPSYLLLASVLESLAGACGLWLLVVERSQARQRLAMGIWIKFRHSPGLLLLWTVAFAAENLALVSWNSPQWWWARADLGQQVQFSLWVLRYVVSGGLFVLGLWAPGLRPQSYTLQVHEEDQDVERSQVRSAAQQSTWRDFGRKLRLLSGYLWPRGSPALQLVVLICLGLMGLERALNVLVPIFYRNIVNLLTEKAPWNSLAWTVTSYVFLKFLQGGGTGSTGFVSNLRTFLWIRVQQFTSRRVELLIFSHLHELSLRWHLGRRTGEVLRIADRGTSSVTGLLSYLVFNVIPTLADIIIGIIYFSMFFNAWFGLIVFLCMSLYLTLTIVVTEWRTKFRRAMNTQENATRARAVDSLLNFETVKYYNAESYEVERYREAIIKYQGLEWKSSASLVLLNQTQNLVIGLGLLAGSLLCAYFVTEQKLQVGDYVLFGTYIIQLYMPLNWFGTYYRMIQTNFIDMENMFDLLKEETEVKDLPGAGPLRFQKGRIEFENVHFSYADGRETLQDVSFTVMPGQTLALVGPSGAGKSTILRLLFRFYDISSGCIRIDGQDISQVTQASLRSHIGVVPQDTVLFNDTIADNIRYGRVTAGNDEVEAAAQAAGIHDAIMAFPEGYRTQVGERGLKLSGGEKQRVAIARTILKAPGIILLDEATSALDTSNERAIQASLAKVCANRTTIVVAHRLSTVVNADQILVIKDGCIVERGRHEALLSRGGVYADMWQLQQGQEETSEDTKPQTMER
Numbers without * were called inactive; x = not tested or not shown. Sampled rows, rich in hits. Any-hit rate of the full collection: about 2%.

SMILES	MT1-MMP act inh	DAGLB inh	FGF22 binding	VLA-4 inh	Granule exo inh	ABCB6 inh 2
CO[C@@H]1CN(C)C(=O)c2ccc(NS(=O)(=O)c3ccc(Cl)cc3)cc2OC[C@@H](C)N(C(=O)NC(C)C)C[C@@H]1C	x	x	0	x	x	x
COc1ccc(OC)c(CNC(=O)Cc2c(C(=O)O)[nH]c3ccccc23)c1	8	-2	x	8	0	95
CC(NC(c1ccccc1)c1ccccc1)C(=O)N1CCCc2ccccc21 (centres undefined)	-10	-8	x	3	2	104
C[C@@H]1CN([C@H](C)CO)C(=O)c2cc(/C=C/c3ccccc3)cnc2O[C@H]1CN(C)S(=O)(=O)c1cccs1	x	x	0	x	x	x
CCCC(=O)Nc1ccc2c(c1)OC[C@@H](C)N(Cc1ccccn1)C[C@@H](C)[C@H](OC)CN(C)C2=O	x	x	0	x	x	x
COC(=O)C1=C(C)N(c2ccc(S(N)(=O)=O)cc2)C(=O)C1	-1	6	x	-5	1	109
CCCNC(=O)[C@H]1[C@H](CO)[C@H]2Cn3c(ccc(-c4ccc(F)cc4)c3=O)[C@H]2N1CCC	x	x	0	x	x	x
O=S(=O)(c1ccc(NC(=S)N/N=C/c2ccc(O)c(O)c2)cc1)N1CCOCC1	7	9	0	-5	-1	97
N=c1oc2ccc3ccccc3c2cc1-c1nnc2n1CCCCC2	0	3	x	2	-2	100
COc1ccccc1NC(=O)c1ccc(NC(=O)COC(=O)C(C)C)cc1	-9	-2	x	-6	4	99
COc1ccc2c(c1)CC/C(=C\Nc1ccc3c(c1)OCO3)C2=O	12	-1	0	-12	101*	100
COc1cc(NC(=O)CSc2ncnc3scc(-c4ccccc4)c23)c(C(=O)O)cc1OC	-1	6	43*	-2	-2	93
O=[N+]([O-])c1cccc(COc2cccc(CN3CCCC3)c2)c1	4	-6	0	x	-4	102
COc1ccc(C(NC(=O)/C=C\c2ccco2)c2ccc(OC)c(OC)c2)cc1 (centres undefined)	-11	0	x	2	-4	61*
CCNC(=O)C[C@@H]1CC[C@H]2[C@@H](COC[C@H](O)CN2C(=O)CC)O1	x	x	0	x	x	x
Cc1cc(C)c[n+](-c2nc3ccccc3nc2[N-]S(=O)(=O)c2ccc(Br)s2)c1	-64	0	44*	-48	15	173
O=C(Nc1ccccc1)SC1CCCCC1	1	-4	43*	x	4	103
C[C@@H]1CN([C@H](C)CO)C(=O)c2cc(NC(=O)C3CCCCC3)ccc2O[C@@H](C)CCCCO[C@@H]1CN(C)C(=O)Nc1ccccc1	x	x	0	x	x	x
CCN1CCN(CC(O)COC(c2ccccc2)c2ccccc2)CC1 (centres undefined)	-2	-4	44*	8	12	98
CC(=O)Nc1ccc(NC(=O)c2ccc(COc3ccccc3)cc2)cc1	2	7	0	11	-2	100
Cc1ccc(C(=O)OCC(=O)NCc2cccs2)s1	-1	0	0	x	9	98
O=C(CN1CCOCC1)N[C@@H]1CC[C@@H](CCNC(=O)Nc2cc(F)ccc2F)O[C@@H]1CO	x	x	0	x	x	x
C[C@@H]1CN([C@H](C)CO)C(=O)c2cc(NC(=O)Cc3cn(C)c4ccccc34)ccc2O[C@H]1CN(C)C(=O)NC1CCCCC1	x	x	0	x	x	x
C[C@H](CO)N1C[C@H](C)[C@H](CN(C)C(=O)CCCN(C)C)OCc2cn(nn2)CCCC1=O	x	x	0	x	x	x
Cc1ccc(C)c(S(=O)(=O)N=Nc2c(O)[nH]c3ccccc23)c1	2	2	43*	1	-2	99
SMILES	MT1-MMP act inh	DAGLB inh	FGF22 binding	VLA-4 inh	Granule exo inh	ABCB6 inh 2
Oc1ccc(NCc2ccccc2OCc2ccccc2)cc1	24	1	0	-14	2	100
Nc1nc(SCn2nnc3ccccc3c2=O)n[nH]1	1	0	43*	9	0	83
Cc1sc2ncn(-n3c(C)ccc3C)c(=O)c2c1C	1	-3	x	7	-5	98
CC(Sc1ccsc1[N+](=O)[O-])C(=O)N1CCN(c2ccccn2)CC1 (centres undefined)	1	2	44*	-3	3	102
CCCCn1nc2cc(C(=O)NCc3cc(C(F)(F)F)cc(C(F)(F)F)c3)ccc2c1OCC	x	-16	44*	-14	30	101
CN(CC(=O)O)Cc1oc(CO)cc(=O)c1O	1	-1	44*	x	-2	95
O=C(Nc1ccc2c(c1)OCCO2)c1cccc(Cl)c1	1	-2	0	8	-10	93
O=C(N/N=C1\CCCc2oc(C(=O)O)cc21)c1ccccc1	8	-2	43*	12	1	98
Cc1cccc(N/N=C/c2ccncc2)c1	0	2	0	10	6	102
CCOC(=O)c1cnc2nc(C)nn2c1N	4	0	43*	-3	-2	86
O=C(/C=C/c1ccccc1[N+](=O)[O-])N1CCCCC1	-5	1	43*	15	1	90
CC(=O)Oc1ccc(/C=N/NC(=O)c2ccc(N(C)S(=O)(=O)c3ccccc3)cc2)cc1	1	-1	0	7	94*	101
Cc1cc(C)c(S(=O)(=O)c2ccccc2Cl)c(Cl)n1	5	x	0	10	0	102
O=C(CN1CCN(Cc2ccccc2)CC1)Nc1cccc(S(=O)(=O)N2CCCCCC2)c1	2	-1	43*	5	-2	99
C=CCNC(=O)/C(C#N)=C/c1ccc(C(=O)O)cc1	4	2	0	9	0	95
CNC[C@@H]1OCCCC[C@H](C)Oc2ccc(NC(=O)NC(C)C)cc2C(=O)N([C@H](C)CO)C[C@H]1C	x	x	0	x	x	x
CCOc1ccc(C(C)C)cc1S(=O)(=O)N1CCOCC1	-2	-2	43*	14	-3	95
CCCCSc1n[nH]c(=S)c2nc[nH]c12	8	0	43*	x	7	89
CC(C)Oc1ccccc1/C=N/Nc1ccccc1[N+](=O)[O-]	7	26	0	-2	-5	96
S=c1[nH]nc(-c2cc(-c3ccccc3)n[nH]2)n1/N=C/C(Br)=C/c1ccccc1	1	x	x	-2	63*	99
CCOC(=O)C(=O)Cc1nc(OCc2ccccc2)cc(OCc2ccccc2)n1	-2	-3	43*	x	2	89
C[C@H]1CN([C@@H](C)CO)C(=O)c2cc(-c3cccc(C#N)c3)cnc2O[C@@H]1CN(C)C(=O)C1CC1	x	x	0	x	x	x
